# Experimental data: ChEMBL document CHEMBL4689842, “EUbOPEN Chemogenomics Library wave 1” (2021)
# Where “and” joins values, the source holds several entries; their conditions need not be identical. Identical values can stand only once.
# Test system: HEK-293T
# Test: Multiplex assay against HEK293T;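 on Population Tubulin-Different-Phenotype (%): share of the cells with healthy nuclei that show this phenotype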
# Type: toxicity, cell-based
# Details: human
# How it was run: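 Cells were classed with CellPathfinder machine-learning gating, first as Hoechst high-intensity objects or normal cells, then (normal cells) as healthy, pyknosed or fragmented nuclei, and finally (pyknosed cells) as mitotic or apoptotic. Staining of live cells at seeding used Hoechst33342, BioTracker Green Microtubule Cytoskeleton Dye, MitoTracker Red and Annexin V Alexa Fluor 680, with imaging on a CQ1 microscope at 37°C and 5% CO2 after compound addition. Tubulin, mitochondrial-mass and membrane-permeability phenotypes are per cents of healthy-nucleus cells.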
# [1] = 12 h, 1 µM, compound concentration 1 uM, replicate 1
# [2] = 12 h, 1 µM, compound concentration 1 uM, replicate 2
# [3] = 12 h, 10 µM, compound concentration 10 uM, replicate 1
# [4] = 12 h, 10 µM, compound concentration 10 uM, replicate 2
# [5] = 24 h, 1 µM, compound concentration 1 uM, replicate 1
# [6] = 24 h, 1 µM, compound concentration 1 uM, replicate 2
# [7] = 24 h, 10 µM, compound concentration 10 uM, replicate 1
# [8] = 24 h, 10 µM, compound concentration 10 uM, replicate 2
# [9] = 48 h, 1 µM, compound concentration 1 uM, replicate 1
# [10] = 48 h, 1 µM, compound concentration 1 uM, replicate 2
# [11] = 48 h, 10 µM, compound concentration 10 uM, replicate 1
# [12] = 48 h, 10 µM, compound concentration 10 uM, replicate 2
smiles,measurement,setting,value
Cl.O=c1c2cccn2c2ccccc2n1CCCN1CCC(c2ccc(Cl)cc2)CC1,Population Apoptotic (%),[1],57%
same,Population Fragmented Nuclei (%),[1],7%
same,Population Healthy Nuclei (%),[1],47%
same,Population Hoechst High Intensity Objects (%),[1],10%
same,Population Membrane Permeable-Phenotype (%),[1],0%
same,Population Mitochondria Different-Phenotype (%),[1],95%
same,Population Mitotic Cells (%),[1],42%
same,Population Normal (%),[1],89%
same,Population Pyknosed Nuclei (%),[1],44%
same,Population Tubulin-Different-Phenotype (%),[1],80%
same,Total Cell Count,[1],267
same,Population Apoptotic (%),[2],30%
same,Population Fragmented Nuclei (%),[2],5%
same,Population Healthy Nuclei (%),[2],38%
same,Population Hoechst High Intensity Objects (%),[2],5%
same,Population Membrane Permeable-Phenotype (%),[2],6%
same,Population Mitochondria Different-Phenotype (%),[2],65%
same,Population Mitotic Cells (%),[2],69%
same,Population Normal (%),[2],94%
same,Population Pyknosed Nuclei (%),[2],56%
same,Population Tubulin-Different-Phenotype (%),[2],59%
same,Total Cell Count,[2],238
same,Population Apoptotic (%),[3],86%
same,Population Fragmented Nuclei (%),[3],8%
same,Population Healthy Nuclei (%),[3],34%
same,Population Hoechst High Intensity Objects (%),[3],17%
same,Population Membrane Permeable-Phenotype (%),[3],5%
same,Population Mitochondria Different-Phenotype (%),[3],100%
same,Population Mitotic Cells (%),[3],13%
same,Population Normal (%),[3],82%
same,Population Pyknosed Nuclei (%),[3],57%
same,Population Tubulin-Different-Phenotype (%),[3],94%
same,Total Cell Count,[3],297
same,Population Apoptotic (%),[4],92%
same,Population Fragmented Nuclei (%),[4],7%
same,Population Healthy Nuclei (%),[4],19%
same,Population Hoechst High Intensity Objects (%),[4],9%
same,Population Mitochondria Different-Phenotype (%),[4],91%
same,Population Mitotic Cells (%),[4],7%
same,Population Normal (%),[4],90%
same,Population Pyknosed Nuclei (%),[4],72%
same,Population Tubulin-Different-Phenotype (%),[4],86%
same,Total Cell Count,[4],212
same,Population Apoptotic (%),[5],53%
same,Population Fragmented Nuclei (%),[5],7%
same,Population Healthy Nuclei (%),[5],55%
same,Population Hoechst High Intensity Objects (%),[5],12%
same,Population Membrane Permeable-Phenotype (%),[5],1%
same,Population Mitochondria Different-Phenotype (%),[5],93%
same,Population Mitotic Cells (%),[5],46%
same,Population Normal (%),[5],87%
same,Population Pyknosed Nuclei (%),[5],37%
same,Population Tubulin-Different-Phenotype (%),[5],73%
same,Total Cell Count,[5],278
same,Population Apoptotic (%),[6],38%
same,Population Fragmented Nuclei (%),[6],5%
same,Population Healthy Nuclei (%),[6],56%
same,Population Hoechst High Intensity Objects (%),[6],4%
same,Population Membrane Permeable-Phenotype (%),[6],4%
same,Population Mitochondria Different-Phenotype (%),[6],75%
same,Population Mitotic Cells (%),[6],61%
same,Population Normal (%),[6],95%
same,Population Pyknosed Nuclei (%),[6],38%
same,Population Tubulin-Different-Phenotype (%),[6],65%
same,Total Cell Count,[6],296
same,Population Apoptotic (%),[7],84%
same,Population Fragmented Nuclei (%),[7],13%
same,Population Healthy Nuclei (%),[7],36%
same,Population Hoechst High Intensity Objects (%),[7],27%
same,Population Membrane Permeable-Phenotype (%),[7],6%
same,Population Mitochondria Different-Phenotype (%),[7],100%
same,Population Mitotic Cells (%),[7],15%
same,Population Normal (%),[7],72%
same,Population Pyknosed Nuclei (%),[7],50%
same,Population Tubulin-Different-Phenotype (%),[7],88%
same,Total Cell Count,[7],286
same,Population Apoptotic (%),[8],98%
same,Population Fragmented Nuclei (%),[8],7%
same,Population Healthy Nuclei (%),[8],34%
same,Population Hoechst High Intensity Objects (%),[8],16%
same,Population Membrane Permeable-Phenotype (%),[8],3%
same,Population Mitochondria Different-Phenotype (%),[8],96%
same,Population Mitotic Cells (%),[8],1%
same,Population Normal (%),[8],83%
same,Population Pyknosed Nuclei (%),[8],58%
same,Population Tubulin-Different-Phenotype (%),[8],67%
same,Total Cell Count,[8],206
same,Population Apoptotic (%),[9],43%
same,Population Healthy Nuclei (%),[9],77%
same,Population Hoechst High Intensity Objects (%),[9],7%
same,Population Membrane Permeable-Phenotype (%),[9],2%
same,Population Mitochondria Different-Phenotype (%),[9],63%
same,Population Mitotic Cells (%),[9],56%
same,Population Normal (%),[9],92%
same,Population Pyknosed Nuclei (%),[9],15%
same,Population Tubulin-Different-Phenotype (%),[9],59%
same,Total Cell Count,[9],453
same,Population Apoptotic (%),[10],31%
same,Population Fragmented Nuclei (%),[10],7%
same,Population Healthy Nuclei (%),[10],70%
same,Population Hoechst High Intensity Objects (%),[10],5%
same,Population Membrane Permeable-Phenotype (%),[10],3%
same,Population Mitochondria Different-Phenotype (%),[10],32%
same,Population Mitotic Cells (%),[10],68%
same,Population Normal (%),[10],94%
same,Population Pyknosed Nuclei (%),[10],22%
same,Population Tubulin-Different-Phenotype (%),[10],54%
same,Total Cell Count,[10],461
same,Population Apoptotic (%),[11],82%
same,Population Fragmented Nuclei (%),[11],15%
same,Population Healthy Nuclei (%),[11],35%
same,Population Hoechst High Intensity Objects (%),[11],38%
same,Population Membrane Permeable-Phenotype (%),[11],2%
same,Population Mitochondria Different-Phenotype (%),[11],97%
same,Population Mitotic Cells (%),[11],17%
same,Population Normal (%),[11],61%
same,Population Pyknosed Nuclei (%),[11],48%
same,Population Tubulin-Different-Phenotype (%),[11],79%
same,Total Cell Count,[11],311
same,Population Apoptotic (%),[12],98%
same,Population Fragmented Nuclei (%),[12],13%
same,Population Healthy Nuclei (%),[12],42%
same,Population Hoechst High Intensity Objects (%),[12],30%
same,Population Membrane Permeable-Phenotype (%),[12],3%
same,Population Mitochondria Different-Phenotype (%),[12],98%
same,Population Mitotic Cells (%),[12],1%
same,Population Normal (%),[12],69%
same,Population Pyknosed Nuclei (%),[12],43%
same,Population Tubulin-Different-Phenotype (%),[12],64%
same,Total Cell Count,[12],191
Cl.O=C(c1ccc(Nc2nccc(-c3cc4ccccc4s3)n2)cc1)N1CCC(N2CCCC2)CC1,Population Apoptotic (%),[1],28%
same,Population Fragmented Nuclei (%),[1],10%
same,Population Healthy Nuclei (%),[1],59%
same,Population Hoechst High Intensity Objects (%),[1],8%
same,Population Membrane Permeable-Phenotype (%),[1],17%
same,Population Mitochondria Different-Phenotype (%),[1],14%
same,Population Mitotic Cells (%),[1],71%
same,Population Normal (%),[1],91%
same,Population Pyknosed Nuclei (%),[1],29%
same,Population Tubulin-Different-Phenotype (%),[1],73%
same,Total Cell Count,[1],657
same,Population Apoptotic (%),[2],12%
same,Population Fragmented Nuclei (%),[2],4%
same,Population Healthy Nuclei (%),[2],89%
same,Population Hoechst High Intensity Objects (%),[2],3%
same,Population Membrane Permeable-Phenotype (%),[2],11%
same,Population Mitochondria Different-Phenotype (%),[2],20%
same,Population Mitotic Cells (%),[2],87%
same,Population Normal (%),[2],96%
same,Population Pyknosed Nuclei (%),[2],6%
same,Population Tubulin-Different-Phenotype (%),[2],67%
same,Total Cell Count,[2],1518
same,Population Apoptotic (%),[3],32% and 71%
same,Population Fragmented Nuclei (%),[3],13% and 26%
same,Population Healthy Nuclei (%),[3],21% and 0%
same,Population Hoechst High Intensity Objects (%),[3],17% and 23%
same,Population Membrane Permeable-Phenotype (%),[3],4% and 0%
same,Population Mitochondria Different-Phenotype (%),[3],66% and 100%
same,Population Mitotic Cells (%),[3],67% and 28%
same,Population Normal (%),[3],82% and 76%
same,Population Pyknosed Nuclei (%),[3],65% and 72%
same,Population Tubulin-Different-Phenotype (%),[3],75% and 100%
same,Population Fragmented Nuclei (%),[4],3% and 9%
same,Population Hoechst High Intensity Objects (%),[4],9% and 10%
same,Population Membrane Permeable-Phenotype (%),[4],6%
same,Population Mitochondria Different-Phenotype (%),[4],68% and 75%
same,Population Normal (%),[4],90% and 89%
same,Population Pyknosed Nuclei (%),[4],58% and 87%
same,Population Tubulin-Different-Phenotype (%),[4],97%
same,Population Apoptotic (%),[5],17%
same,Population Fragmented Nuclei (%),[5],8%
same,Population Healthy Nuclei (%),[5],79%
same,Population Hoechst High Intensity Objects (%),[5],7%
same,Population Membrane Permeable-Phenotype (%),[5],24%
same,Population Mitochondria Different-Phenotype (%),[5],9%
same,Population Mitotic Cells (%),[5],82%
same,Population Normal (%),[5],92%
same,Population Pyknosed Nuclei (%),[5],11%
same,Population Tubulin-Different-Phenotype (%),[5],64%
same,Total Cell Count,[5],845
same,Population Apoptotic (%),[6],3%
same,Population Fragmented Nuclei (%),[6],14%
same,Population Healthy Nuclei (%),[6],82%
same,Population Hoechst High Intensity Objects (%),[6],3%
same,Population Membrane Permeable-Phenotype (%),[6],14%
same,Population Mitochondria Different-Phenotype (%),[6],4%
same,Population Mitotic Cells (%),[6],96%
same,Population Normal (%),[6],96%
same,Population Pyknosed Nuclei (%),[6],2%
same,Population Tubulin-Different-Phenotype (%),[6],42%
same,Total Cell Count,[6],2625
same,Population Apoptotic (%),[7],80% and 55%
same,Population Fragmented Nuclei (%),[7],24% and 18%
same,Population Healthy Nuclei (%),[7],0% and 14%
same,Population Hoechst High Intensity Objects (%),[7],28% and 19%
same,Population Membrane Permeable-Phenotype (%),[7],0% and 8%
same,Population Mitotic Cells (%),[7],19% and 44%
same,Population Normal (%),[7],71% and 80%
same,Population Pyknosed Nuclei (%),[7],75% and 67%
same,Population Apoptotic (%),[8],58% and 99%
same,Population Fragmented Nuclei (%),[8],7% and 14%
same,Population Hoechst High Intensity Objects (%),[8],17% and 16%
same,Population Membrane Permeable-Phenotype (%),[8],9%
same,Population Mitochondria Different-Phenotype (%),[8],84% and 66%
same,Population Normal (%),[8],82% and 83%
same,Population Pyknosed Nuclei (%),[8],79% and 81%
same,Population Tubulin-Different-Phenotype (%),[8],64% and 66%
same,Population Apoptotic (%),[11],82%
same,Population Fragmented Nuclei (%),[11],35%
same,Population Healthy Nuclei (%),[11],0%
same,Population Hoechst High Intensity Objects (%),[11],30%
same,Population Membrane Permeable-Phenotype (%),[11],0%
same,Population Mitochondria Different-Phenotype (%),[11],100%
same,Population Mitotic Cells (%),[11],17%
same,Population Normal (%),[11],69%
same,Population Pyknosed Nuclei (%),[11],63%
same,Population Tubulin-Different-Phenotype (%),[11],100%
same,Total Cell Count,[11],159
same,Population Apoptotic (%),[12],100%
same,Population Fragmented Nuclei (%),[12],19%
same,Population Healthy Nuclei (%),[12],4%
same,Population Hoechst High Intensity Objects (%),[12],17%
same,Population Membrane Permeable-Phenotype (%),[12],16%
same,Population Mitochondria Different-Phenotype (%),[12],83%
same,Population Mitotic Cells (%),[12],0%
same,Population Normal (%),[12],82%
same,Population Pyknosed Nuclei (%),[12],75%
same,Population Tubulin-Different-Phenotype (%),[12],66%
same,Total Cell Count,[12],146
